Reference: ChEMBL document CHEMBL1127414 (J Med Chem, 1994)

Assays:
[1] = molecular target: T1, Squalene synthase (Rattus norvegicus, UniProt Q02769); assay: Tested for inhibition against squalene synthase enzyme in rat liver
T1 sequence (Q02769 whole entry): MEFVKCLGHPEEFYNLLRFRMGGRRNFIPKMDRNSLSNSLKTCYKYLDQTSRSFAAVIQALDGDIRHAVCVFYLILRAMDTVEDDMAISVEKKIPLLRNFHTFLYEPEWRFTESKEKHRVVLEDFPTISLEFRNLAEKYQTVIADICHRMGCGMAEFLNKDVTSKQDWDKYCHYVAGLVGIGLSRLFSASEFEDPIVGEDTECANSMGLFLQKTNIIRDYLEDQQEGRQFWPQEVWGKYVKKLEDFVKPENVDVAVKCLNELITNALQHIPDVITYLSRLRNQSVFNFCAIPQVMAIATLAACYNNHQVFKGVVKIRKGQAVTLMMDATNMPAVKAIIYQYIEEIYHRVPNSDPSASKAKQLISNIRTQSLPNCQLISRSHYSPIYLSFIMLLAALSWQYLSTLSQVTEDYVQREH

[2] = tested on: Mus musculus; assay: Tested for its ability to inhibit the incorporation of [5-3H]-mevalonolactone into cholesterol by in vivo mouse assay by peroral administration at a dose of 12 mg/kg; format: functional; conditions: route oral
Procedure, shortened: (§1)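 Female Swiss Webster mice (~25 g), six per group, dosed po by gavage with inhibitor suspended in 5% emulphor. 30 min later, 0.5 μCi/mouse [5-3H]mevalonolactone in saline given sc. Livers removed 30 min after that and saponified in KOH/EtOH overnight at 55 °C, then petroleum-ether extracted. Nonsaponifiable dpm counted. Compounds first tested at a single dose (typically 12 or 24 mg/kg).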

[3] = molecular target: T2, Squalene synthase (Mus musculus) (UniProt P53798); assay: Tested for the effective dose required for the incorporation of [5-3H]-mevalonolactone into cholesterol by in vivo mouse assay by peroral administration; format: functional, organism-based; procedure, shortened: as §1
T2 sequence (whole entry): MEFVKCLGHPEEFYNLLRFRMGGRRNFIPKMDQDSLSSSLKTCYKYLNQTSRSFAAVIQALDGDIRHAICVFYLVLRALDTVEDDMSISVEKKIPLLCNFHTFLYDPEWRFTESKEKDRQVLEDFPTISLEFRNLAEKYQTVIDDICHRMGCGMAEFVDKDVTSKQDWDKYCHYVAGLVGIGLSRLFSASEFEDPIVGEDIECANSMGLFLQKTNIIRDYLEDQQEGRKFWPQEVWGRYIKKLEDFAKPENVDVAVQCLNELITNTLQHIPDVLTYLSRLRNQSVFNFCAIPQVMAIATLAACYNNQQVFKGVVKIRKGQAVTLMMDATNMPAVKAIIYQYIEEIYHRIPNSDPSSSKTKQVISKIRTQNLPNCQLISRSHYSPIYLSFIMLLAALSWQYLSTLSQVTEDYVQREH

[4] = molecular target: T3, Squalene synthase (Rattus norvegicus) (UniProt Q02769); assay: concentration required to inhibit rat liver squalene synthase enzyme relative to control (L-694,599)
T3 sequence (whole entry): T1 sequence (Q02769 whole entry)
Procedure, shortened: (§2)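 Enzyme from rat liver. […] Inhibitors added in DMSO (0.3% final) as 3-fold serial dilutions, usually up to 30 ng/mL (about 40 nM). IC50 read from % inhibition vs log concentration.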

[5] = tested on: Mus musculus; assay: Ability to inhibit the incorporation of [5-3H]-mevalonolactone into cholesterol by in vivo mouse assay by peroral administration at a dose of 24 mg/kg; format: functional; conditions: route oral; procedure, shortened: as §1
[6] = molecular target: T3, Squalene synthase (Rattus norvegicus); assay: Concentration required to inhibit rat liver squalene synthase enzyme relative to control (L-694,599); procedure, shortened: as §2
[7] = tested on: HepG2; assay: Concentration required to inhibit cholesterol synthesis in Hep G2 cells; format: functional, cell-based; conditions: Homo sapiens
Procedure, shortened: (§3)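 Hep G2 cells held 2 days in lipoprotein-depleted FBS to stimulate sterol synthesis, then given inhibitor in serum-free medium for 2 h. 15 μCi [5-3H]mevalonate (0.2 mCi/mmol) added for 1 h. Cells washed and saponified, and radioactivity counted by scintillation.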

[8] = tested on: HepG2; assay: Concentration required to inhibit cholesterol synthesis in Hep G2 cells relative to control (IC50 of L-694,599); format: functional, Homo sapiens; procedure, shortened: as §3
[9] = tested on: Mus musculus; assay: Tested for its ability to inhibit the incorporation of [5-3H]-mevalonolactone into cholesterol by in vivo mouse assay by peroral administration at a dose of 40 mg/kg; format: functional; conditions: route oral; procedure, shortened: as §1

Structure (SMILES)	IC50 [1]	inhibition in vivo at 12 mg/kg [2]	ED50 [3]	Relative activity [4]	inhibition in vivo at 24 mg/kg [5]	Relative activity [6]	IC50 [7]	Relative activity [8]	inhibition in vivo at 40 mg/kg [9]
C=C(CCC12OC(C(=O)O)C(O)(C(=O)O)C(C(=O)O)(O1)[C@H](OC(=O)CC(C)(C)C)[C@H]2O)[C@@H](OC(C)=O)[C@H](C)Cc1ccccc1 (some centres undefined)	2 nM	25%	> 12 mg/kg	0.15	–	–	–	–	–
C=C(CCC12OC(C(=O)O)C(O)(C(=O)O)C(C(=O)O)(O1)[C@H](OC(=O)/C=C/[C@@H](C)C[C@@H](C)CC)[C@H]2O)C[C@H](C)Cc1ccccc1 (some centres undefined)	0.24 nM	–	–	1.67	–	–	–	–	–
C=C(CCC12OC(C(=O)O)C(O)(C(=O)O)C(C(=O)O)(O1)[C@H](OC(=O)NCC13CC4CC(CC(C4)C1)C3)[C@H]2O)[C@@H](OC(C)=O)[C@H](C)Cc1ccccc1 (some centres undefined)	0.8 nM	–	> 24 mg/kg	–	-5%	0.46	–	–	–
C=C(CCC12OC(C(=O)O)C(O)(C(=O)O)C(C(=O)O)(O1)[C@H](OCCCCCCCCCCCCCCCC)[C@H]2O)[C@@H](OC(C)=O)[C@H](C)Cc1ccccc1 (some centres undefined)	0.79 nM	–	–	0.15	–	–	14000 nM	0.49	–
C=C(CCC12OC(C(=O)O)C(O)(C(=O)O)C(C(=O)O)(O1)[C@H](OCCCCCCCCCCCCCC)[C@H]2O)[C@@H](OC(C)=O)[C@H](C)Cc1ccccc1 (some centres undefined)	0.09 nM	–	–	1.26	–	–	1500 nM	6	0%
C=C(CCC12OC(C(=O)O)C(O)(C(=O)O)C(C(=O)O)(O1)[C@H](OCCCCCCCCCC)[C@H]2O)[C@@H](OC(C)=O)[C@H](C)Cc1ccccc1 (some centres undefined)	0.21 nM	–	–	1.43	–	–	2200 nM	4.09	28%
C=C(CCC12OC(C(=O)O)C(O)(C(=O)O)C(C(=O)O)(O1)[C@H](OC(=O)CC[C@@H](C)C[C@@H](C)CC)[C@H]2O)[C@@H](OC(C)=O)[C@H](C)Cc1ccccc1 (some centres undefined)	0.19 nM	–	–	–	–	0.74	7500 nM	0.8	–
C=C(CCC12OC(C(=O)O)C(O)(C(=O)O)C(C(=O)O)(O1)[C@H](OC(=O)CCCCCCCCCCOc1ccccc1)[C@H]2O)[C@@H](OC(C)=O)[C@H](C)Cc1ccccc1 (some centres undefined)	0.13 nM	–	–	–	11%	1.08	2000 nM	3.4	–
C=C(CCC12OC(C(=O)O)C(O)(C(=O)O)C(C(=O)O)(O1)[C@H](OC(=O)CCCCCCCCCCCCC)[C@H]2O)[C@@H](OC(C)=O)[C@H](C)Cc1ccccc1 (some centres undefined)	0.2 nM	–	–	–	–	1.1	900 nM	6.11	–
C=C(CCC12OC(C(=O)O)C(O)(C(=O)O)C(C(=O)O)(O1)[C@H](OC(=O)NCCCCCCCCCCCC)[C@H]2O)[C@@H](OC(C)=O)[C@H](C)Cc1ccccc1 (some centres undefined)	0.17 nM	–	–	–	0%	1.29	8800 nM	1.02	–
C=C(CCC12OC(C(=O)O)C(OCCCCCCCCCCCOc3ccccc3)(C(=O)O)C(C(=O)O)(O1)[C@H](O)[C@H]2O)[C@@H](OC(C)=O)[C@H](C)Cc1ccccc1 (some centres undefined)	1.1 nM	–	–	0.11	–	–	–	–	–
C=C(CCC12OC(C(=O)O)C(O)(C(=O)O)C(C(=O)O)(O1)[C@H](OC)[C@H]2O)[C@@H](OC(C)=O)[C@H](C)Cc1ccccc1 (some centres undefined)	22 nM	73%	< 12 mg/kg	–	–	0.004	–	–	–
C=C(CCC12OC(C(=O)O)C(O)(C(=O)O)C(C(=O)O)(O1)[C@H](OC(=O)/C=C/[C@@H](C)C[C@@H](C)CC)[C@H]2O)[C@@H](OC(=O)CC)[C@H](C)Cc1ccccc1 (some centres undefined)	0.42 nM	–	–	0.69	-4%	–	–	–	–
CC(=O)OC(CCCC12OC(C(=O)O)C(O)(C(=O)O)C(C(=O)O)(O1)[C@H](OC(=O)CC/C=C/C(C)CCCc1ccccc1)[C@H]2O)C(C)Cc1ccccc1 (some centres undefined)	0.37 nM	–	–	–	–	1.38	–	–	20%
